LMPTP block – LMPTP phosphatase inhibitors, primary screen, biochemical, fluorescence intensity, uHTS. inhibition, % at 20 µM. recombinant LMPTP-A, OMFP fluorogenic substrate. AID 651560, 2012. Low molecular weight phosphotyrosine protein phosphatase (Homo sapiens), P24666. 0.22% of 360,000 active;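 active = compounds that cut the enzyme signal by at least half of the control window in the single-dose screen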;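 also: plate controls were DMSO wells with enzyme plus substrate for no effect and substrate without enzyme for full effect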
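Assay system: LMPTP-A phosphatase enzyme | Input: 0.625 nM enzyme | Also added: Fluorogenic phosphatase substrate OMFP at 400 µM final | Compound dosing: One test concentration per compound, 20 µM, with 3% DMSO overall | Schedule: 50 min enzyme reaction at room temperature, protected from light | Signal: Fluorescence intensity | Benchmarks: no-enzyme and uninhibited controls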
Scp1 inh – Scp-1 phosphatase inhibitors, primary screen, biochemical, colorimetric, uHTS; AID 493091, 2011; Recombinant Scp1, phosphopeptide, malachite green phosphate absorbance; Carboxy-terminal domain RNA polymerase II polypeptide A small phosphatase 1 (Homo …; 0.88% of 340,000 active; inhibition, % at 20 µM;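 active = inhibition above about 50% at 20 µM, limit read from the data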;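 also: plate controls were DMSO wells with enzyme for no effect and wells lacking enzyme for full effect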
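System: truncated SCP-1 phosphatase (76-261aa); medium: Tris acetate buffer pH 5.5 with MgCl2 and Tween-20; incubation: 45 min room-temperature reaction, 5 min colour, 30 min stabiliser; compound: single 20 µM dose, 1% DMSO; reagent: Phosphorylated 17-residue peptide substrate; read-out: % inhibition at 20 µM; technique: colorimetric free-phosphate detection, absorbance 630 nm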
DNMT1 inh – human DNMT1 methyltransferase inhibitors, primary screen, biochemical, molecular beacon, fluorescence, HinP1I cleavage, uHTS | 0.83% of 360,000 active | inhibition (reported as % activation of signal), % at 10 µM; in the data active = inhibition above about 50%
Target sequence (P26358 504-1616 limits assumed): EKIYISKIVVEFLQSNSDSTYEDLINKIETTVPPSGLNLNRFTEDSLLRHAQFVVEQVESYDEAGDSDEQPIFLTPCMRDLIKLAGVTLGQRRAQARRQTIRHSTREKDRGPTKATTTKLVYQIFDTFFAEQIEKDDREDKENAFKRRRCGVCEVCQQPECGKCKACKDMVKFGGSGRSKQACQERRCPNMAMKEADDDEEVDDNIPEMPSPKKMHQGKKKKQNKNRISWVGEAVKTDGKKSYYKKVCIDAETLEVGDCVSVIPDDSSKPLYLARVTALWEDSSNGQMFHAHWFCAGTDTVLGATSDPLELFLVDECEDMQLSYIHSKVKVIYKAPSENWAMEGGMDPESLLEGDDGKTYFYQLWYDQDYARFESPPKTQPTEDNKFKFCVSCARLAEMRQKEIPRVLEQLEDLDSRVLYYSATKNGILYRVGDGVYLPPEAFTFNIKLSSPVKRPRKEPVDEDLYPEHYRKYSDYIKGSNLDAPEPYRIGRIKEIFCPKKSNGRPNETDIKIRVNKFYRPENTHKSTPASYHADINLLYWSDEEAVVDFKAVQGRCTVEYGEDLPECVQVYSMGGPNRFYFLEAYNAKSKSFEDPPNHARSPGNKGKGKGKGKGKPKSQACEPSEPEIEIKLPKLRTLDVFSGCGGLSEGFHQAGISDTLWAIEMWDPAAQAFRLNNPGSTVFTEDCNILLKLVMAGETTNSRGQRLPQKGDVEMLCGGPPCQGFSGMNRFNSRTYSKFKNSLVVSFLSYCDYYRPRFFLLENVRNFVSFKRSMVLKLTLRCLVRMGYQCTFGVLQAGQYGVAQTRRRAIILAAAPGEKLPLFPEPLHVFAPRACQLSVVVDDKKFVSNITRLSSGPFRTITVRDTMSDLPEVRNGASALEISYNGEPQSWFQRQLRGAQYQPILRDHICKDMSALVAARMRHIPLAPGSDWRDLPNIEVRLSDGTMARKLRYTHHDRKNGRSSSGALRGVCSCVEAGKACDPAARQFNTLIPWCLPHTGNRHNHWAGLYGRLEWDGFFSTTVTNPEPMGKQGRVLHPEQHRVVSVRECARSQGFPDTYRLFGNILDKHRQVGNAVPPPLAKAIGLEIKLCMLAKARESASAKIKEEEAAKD
STEP block – STEP phosphatase inhibitors, primary screen, biochemical, fluorescence intensity, uHTS. Tyrosine-protein phosphatase non-receptor type 5 (Homo sapiens), P54829. recombinant STEP, OMFP fluorogenic substrate. inhibition, % at 20 µM. 0.25% of 360,000 active;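 active = inhibition at 20 µM, scaled per plate between control wells, above about 37%, limit read from the data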;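 also: 0% = DMSO with enzyme and substrate and 100% = substrate only without enzyme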
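medium = Bis-Tris buffer pH 6.0, 2.5 mM DTT, 0.005% Tween 20 | test system = STEP (striatal-enriched tyrosine phosphatase) enzyme, cell-free | measure = normalized % inhibition | compound dosing = 20 µM, 1% DMSO | also added = 25 µM OMFP | schedule = reaction 20 min, ambient temperature | measured by = fluorescence read at 480 nm ex / 540 nm em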
SUMO1-SIM PPI – modulators of SUMO1 protein-protein interactions, primary screen, biochemical, uHTS; Small ubiquitin-related modifier 1 (Homo sapiens), P63165; SUMO1 binding to a labelled peptide, TR-FRET, 1 h; inhibition, % at 20 µM; 0.33% of 360,000 active; AID 602429, 2012; in the data active = inhibition above about 37%
An asterisk follows results filed as active. In the library only some 1.8% were active in any assay of this set; here they are far more common.

How did Cc1cc(C)c(S(=O)(=O)/N=C2/C=C(SCC(=O)O)C(=O)c3ccccc32)cc1C do in these assays?
LMPTP block: 8; Scp1 inh: 9; DNMT1 inh: 3; STEP block: 6; SUMO1-SIM PPI: 84*

Results for CSCCC(NC(=O)c1cccc([N+](=O)[O-])c1)c1nc2ccccc2[nH]1 (configuration not stated) ?
LMPTP block: 0; Scp1 inh: -9; DNMT1 inh: -6; STEP block: 0; SUMO1-SIM PPI: -28

What do the screens show for `CC(C)C(=O)NNS(=O)(=O)c1ccccc1`?
LMPTP block: -1; Scp1 inh: 4; DNMT1 inh: 3; STEP block: 2; SUMO1-SIM PPI: 44*

Results for CSc1ccc(/C=N/Nc2cccc(C(=O)O)c2)cc1 ?
LMPTP block: 14; Scp1 inh: 81*; DNMT1 inh: 105*; STEP block: 60*; SUMO1-SIM PPI: 70*

Results for CCN(C(=O)CSc1nnc(Nc2ccc(OC)cc2)s1)C1CCS(=O)(=O)C1 (configuration not stated) ?
LMPTP block: 1; Scp1 inh: 10; DNMT1 inh: 11; STEP block: -3; SUMO1-SIM PPI: 49*

Results for Cc1nc(N)nc(N)c1/C=C/C(C)(C)c1ccc(Cl)cc1 ?
LMPTP block: 81*; Scp1 inh: 6; DNMT1 inh: 0; STEP block: 6; SUMO1-SIM PPI: 5

How did O=C(O)/C(=C\c1ccc(Cl)c([N+](=O)[O-])c1)c1ccc(S(=O)(=O)N2CCCC2)s1 do in these assays?
LMPTP block: 28; Scp1 inh: 66*; DNMT1 inh: 72*; STEP block: 6; SUMO1-SIM PPI: 11

How did O=C(NC1CCCC1)c1cnn2c(C(F)(F)F)cc(-c3ccc4c(c3)OCO4)nc12 do in these assays?
LMPTP block: 2; Scp1 inh: -5; DNMT1 inh: 51*; STEP block: -1; SUMO1-SIM PPI: -2

What do the screens show for `CCC1CCCCN1CCCNC(=O)CN1C(=O)COc2ccc(S(=O)(=O)N3CCC(C)CC3)cc21` (configuration not stated)?
LMPTP block: -3; Scp1 inh: 1; DNMT1 inh: 1; STEP block: -1; SUMO1-SIM PPI: 40*

How did CCN(CC)CCCN=C1N[C@@H](c2cccc(F)c2)C(C(=O)OC)=C(C)N1Cc1ccccc1 do in these assays?
LMPTP block: -2; Scp1 inh: 103*; DNMT1 inh: -1; STEP block: 2; SUMO1-SIM PPI: -4

Results for CCOC(=O)[C@@H]1[C@H]2COc3cc(OC)ccc3[C@H]2N2C(=O)N(c3cccc(F)c3)C(=O)[C@]12C ?
LMPTP block: -1; Scp1 inh: -14; DNMT1 inh: -3; STEP block: 3; SUMO1-SIM PPI: 1

How did CN1CCN(C(=O)c2ccc3c(=O)n(CCc4ccccc4)c(=S)[nH]c3c2)CC1 do in these assays?
LMPTP block: -7; Scp1 inh: -3; DNMT1 inh: 1; STEP block: 0; SUMO1-SIM PPI: 41*

How did CCOc1cc(/C=N/N=C2/NC(=O)C(CC(=O)O)S2)ccc1OS(=O)(=O)c1ccc(C)cc1 (configuration not stated) do in these assays?
LMPTP block: 0; Scp1 inh: -3; DNMT1 inh: -3; STEP block: 4; SUMO1-SIM PPI: 2

What do the screens show for `Cc1cccc(NC(=O)COC(=O)c2c(-c3ccccc3)noc2C)c1`?
LMPTP block: 2; DNMT1 inh: 1; STEP block: 0; SUMO1-SIM PPI: -3

How did O=c1c(Br)ccc(Br)cc1Br do in these assays?
LMPTP block: 1; Scp1 inh: -10; DNMT1 inh: 59*; STEP block: 74*; SUMO1-SIM PPI: 25

What do the screens show for `CC(C)[C@H](NC(=O)OCc1ccccc1)C(=O)OCC(=O)NCc1ccco1`?
LMPTP block: -1; Scp1 inh: 59*; DNMT1 inh: 19; STEP block: -1; SUMO1-SIM PPI: 2

Results for CC(CN1CCOCC1)OC(=O)c1cccc(Cl)c1 (configuration not stated) ?
LMPTP block: 0; Scp1 inh: -8; DNMT1 inh: 1; STEP block: 1; SUMO1-SIM PPI: 5

What do the screens show for `O=C1NC2c3c(I)sc(I)c3C(=O)C2O1` (configuration not stated)?
LMPTP block: -1; Scp1 inh: 4; DNMT1 inh: 22; STEP block: -14; SUMO1-SIM PPI: -32

How did O=C(O)CP(=O)(c1ccccc1)c1ccccc1 do in these assays?
LMPTP block: 0; Scp1 inh: -11; DNMT1 inh: 1; STEP block: -4; SUMO1-SIM PPI: 46*

Results for O=C(COC(=O)c1c2c(nc3ccccc13)/C(=C/c1ccco1)CC2)NC1CCCC1 ?
LMPTP block: 48; Scp1 inh: 78*; DNMT1 inh: 86*; STEP block: 18; SUMO1-SIM PPI: 18

How did COc1cc(CNc2ccc(N3CCN(C(C)=O)CC3)cc2)ccc1OCc1ccc(F)cc1 do in these assays?
LMPTP block: 3; Scp1 inh: -3; DNMT1 inh: 4; STEP block: 2; SUMO1-SIM PPI: 2

Results for CC[n+]1c(/C=C/N(C)c2ccccc2)n(-c2ccccc2)c2ccc(-c3nc4ccccc4s3)cc21 ?
LMPTP block: 83*; Scp1 inh: 32; DNMT1 inh: -1; STEP block: 10; SUMO1-SIM PPI: -84

What do the screens show for `CCOC(=O)C1Nc2ccc(C(=O)O)cc2C2C=CCC12` (configuration not stated)?
LMPTP block: 2; Scp1 inh: 36; DNMT1 inh: 60*; STEP block: 42*; SUMO1-SIM PPI: 48*

Results for O=C(CCc1nnc2n(Cc3ccc(Cl)cc3)c(=O)c3ccccc3n12)N1CCN(c2ccccn2)CC1 ?
LMPTP block: 64*; Scp1 inh: 5; DNMT1 inh: -4; STEP block: 8; SUMO1-SIM PPI: -1

What do the screens show for `Cc1ccc(S(=O)(=O)NCCC(=O)OCc2ccc([N+](=O)[O-])cc2)cc1C`?
LMPTP block: 0; Scp1 inh: -8; DNMT1 inh: 2; STEP block: 4; SUMO1-SIM PPI: -12

How did O=C(c1cc2cc(Br)ccc2oc1=O)N1CCN(c2ccccn2)CC1 do in these assays?
LMPTP block: 0; Scp1 inh: 3; DNMT1 inh: 2; STEP block: -2; SUMO1-SIM PPI: -7

Results for Cc1ccc2nc(SCC(=O)Nc3cccc(F)c3)nc(=O)n2c1 ?
LMPTP block: 0; Scp1 inh: -3; DNMT1 inh: 1; STEP block: -3; SUMO1-SIM PPI: -1

Results for NC(=S)NNc1cccc2cccnc12 ?
LMPTP block: 50*; Scp1 inh: 4; DNMT1 inh: -11; STEP block: 3; SUMO1-SIM PPI: 11

Screens (PubChem)
